Experimental data reported in ChEMBL document CHEMBL5356993, “Novel pyrazolo[3,4-d]pyrimidine derivatives: design, synthesis, anticancer evaluation, VEGFR-2 inhibition, and antiangiogenic activity” (RSC Med Chem, 2023).
pIC50: −log10 of the molar value.

Test system: NCI-H460
Assay: Antiproliferative activity against human NCI-H460 cells assessed as cell growth inhibition at 10 uM incubated for 48 hrs by SRB assay relative to control
Format: functional
Settings: read-out: GI

Structure (SMILES)	inhibition of growth at 10 µM [%]
Cc1nc2c(cnn2-c2ccccc2)c(=O)n1-c1ccc(NC(=O)c2ccc(F)cc2)cc1	45.6

Test system: NCI-H522
Assay: Antiproliferative activity against human NCI-H522 cells assessed as cell growth inhibition at 10 uM incubated for 48 hrs by SRB assay relative to control
Format: functional
Settings: read-out: GI
Outline: (§1)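 Cells plated in 96-well plates at […] cells/well and preincubated 24 h at 37 °C, 5% CO2. Time-zero plates were TCA-fixed. Compound was diluted in medium with 50 µg/mL gentamicin and cells exposed for 48 h. Adherent cells fixed with 10% final TCA; suspension cells with 16% final TCA. Plates stained with 0.4% SRB in 1% acetic acid, dye solubilized in 10 mM Trizma, absorbance read at 515 nm. Percent growth calculated against time-zero and control.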

Structure (SMILES)	inhibition of growth at 10 µM [%]
Cc1nc2c(cnn2-c2ccccc2)c(=O)n1-c1ccc(NC(=O)c2ccc(F)cc2)cc1	36.1

Test system: HCC 2998
Assay: Antiproliferative activity against human HCC 2998 cells assessed as cell growth inhibition at 10 uM incubated for 48 hrs by SRB assay relative to control
Format: functional
Settings: read-out: GI

Structure (SMILES)	inhibition of growth at 10 µM [%]
Cc1nc2c(cnn2-c2ccccc2)c(=O)n1-c1ccc(NC(=O)c2ccc(F)cc2)cc1	20.1

Test system: HCT-116
Assay: Antiproliferative activity against human HCT-116 cells assessed as cell growth inhibition at 10 uM incubated for 48 hrs by SRB assay relative to control
Format: functional
Settings: read-out: GI

Structure (SMILES)	inhibition of growth at 10 µM [%]
Cc1nc2c(cnn2-c2ccccc2)c(=O)n1-c1ccc(NC(=O)c2ccc(F)cc2)cc1	51.7

Test system: HCT-15
Assay: Antiproliferative activity against human HCT-15 cells assessed as cell growth inhibition at 10 uM incubated for 48 hrs by SRB assay relative to control
Format: functional
Settings: read-out: GI

Structure (SMILES)	inhibition of growth at 10 µM [%]
Cc1nc2c(cnn2-c2ccccc2)c(=O)n1-c1ccc(NC(=O)c2ccc(F)cc2)cc1	33.9

Test system: SW-620
Assay: Antiproliferative activity against human SW620 cells assessed as cell growth inhibition at 10 uM incubated for 48 hrs by SRB assay relative to control
Format: functional
Settings: read-out: GI
Outline: (§2)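 Cells pre-incubated 24 h at 37°C, 5% CO2, then exposed to compound (DMSO stock diluted in medium with 50 µg/mL gentamicin) for 48 h. Adherent cells fixed with cold TCA (final 10%, 60 min, 4°C); suspension cells fixed with 16% TCA final. Stained with 0.4% SRB in 1% acetic acid for 10 min, dye solubilized in 10 mM Trizma base, absorbance read at 515 nm. Growth calculated against time-zero and untreated control plates.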

Structure (SMILES)	inhibition of growth at 10 µM [%]
Cc1nc2c(cnn2-c2ccccc2)c(=O)n1-c1ccc(NC(=O)c2ccc(F)cc2)cc1	23.5

Test system: SF-539
Assay: Antiproliferative activity against human SF-539 cells assessed as cell growth inhibition at 10 uM incubated for 48 hrs by SRB assay relative to control
Format: functional
Settings: read-out: GI
Outline: as §1

Structure (SMILES)	inhibition of growth at 10 µM [%]
Cc1nc2c(cnn2-c2ccccc2)c(=O)n1-c1ccc(NC(=O)c2ccc(F)cc2)cc1	< 15

Test system: LOX IMVI
Assay: Antiproliferative activity against human LOX IMVI cells assessed as cell growth inhibition at 10 uM incubated for 48 hrs by SRB assay relative to control
Format: functional
Settings: read-out: GI

Structure (SMILES)	inhibition of growth at 10 µM [%]
Cc1nc2c(cnn2-c2ccccc2)c(=O)n1-c1ccc(NC(=O)c2ccc(F)cc2)cc1	38.2

Test system: M14
Assay: Antiproliferative activity against human M14 cells assessed as cell growth inhibition at 10 uM incubated for 48 hrs by SRB assay relative to control
Format: functional
Settings: read-out: GI
Outline: as §1

Structure (SMILES)	inhibition of growth at 10 µM [%]
Cc1nc2c(cnn2-c2ccccc2)c(=O)n1-c1ccc(NC(=O)c2ccc(F)cc2)cc1	37.1

Test system: MDA-MB-435
Assay: Antiproliferative activity against human MDA-MB-435 cells assessed as cell growth inhibition at 10 uM incubated for 48 hrs by SRB assay relative to control
Format: functional
Settings: read-out: GI

Structure (SMILES)	inhibition of growth at 10 µM [%]
Cc1nc2c(cnn2-c2ccccc2)c(=O)n1-c1ccc(NC(=O)c2ccc(F)cc2)cc1	46.2

Test system: SK-MEL-5
Assay: Antiproliferative activity against human SK-MEL-5 cells assessed as cell growth inhibition at 10 uM incubated for 48 hrs by SRB assay relative to control
Format: functional
Settings: read-out: GI
Outline: as §1

Structure (SMILES)	inhibition of growth at 10 µM [%]
Cc1nc2c(cnn2-c2ccccc2)c(=O)n1-c1ccc(NC(=O)c2ccc(F)cc2)cc1	> 100

Test system: UACC-62
Assay: Antiproliferative activity against human UACC-62 cells assessed as cell growth inhibition at 10 uM incubated for 48 hrs by SRB assay relative to control
Format: functional
Settings: read-out: GI
Outline: as §2

Structure (SMILES)	inhibition of growth at 10 µM [%]
Cc1nc2c(cnn2-c2ccccc2)c(=O)n1-c1ccc(NC(=O)c2ccc(F)cc2)cc1	36.9

Test system: OVCAR-4
Assay: Antiproliferative activity against human OVCAR-4 cells assessed as cell growth inhibition at 10 uM incubated for 48 hrs by SRB assay relative to control
Format: functional
Settings: read-out: GI

Structure (SMILES)	inhibition of growth at 10 µM [%]
Cc1nc2c(cnn2-c2ccccc2)c(=O)n1-c1ccc(NC(=O)c2ccc(F)cc2)cc1	59.9

Test system: 786-0
Assay: Antiproliferative activity against human 786-0 cells assessed as cell growth inhibition at 10 uM incubated for 48 hrs by SRB assay relative to control
Format: functional
Settings: read-out: GI

Structure (SMILES)	inhibition of growth at 10 µM [%]
Cc1nc2c(cnn2-c2ccccc2)c(=O)n1-c1ccc(NC(=O)c2ccc(F)cc2)cc1	17.5

Test system: A498
Assay: Antiproliferative activity against human A498 cells assessed as cell growth inhibition at 10 uM incubated for 48 hrs by SRB assay relative to control
Format: functional
Settings: read-out: GI
Outline: as §1

Structure (SMILES)	inhibition of growth at 10 µM [%]
Cc1nc2c(cnn2-c2ccccc2)c(=O)n1-c1ccc(NC(=O)c2ccc(F)cc2)cc1	< 15

Test system: TK-10
Assay: Antiproliferative activity against human TK-10 cells assessed as cell growth inhibition at 10 uM incubated for 48 hrs by SRB assay relative to control
Format: functional
Settings: read-out: GI
Outline: as §2

Structure (SMILES)	inhibition of growth at 10 µM [%]
Cc1nc2c(cnn2-c2ccccc2)c(=O)n1-c1ccc(NC(=O)c2ccc(F)cc2)cc1	29

Test system: T47D
Assay: Antiproliferative activity against human T47D cells assessed as cell growth inhibition at 10 uM incubated for 48 hrs by SRB assay relative to control
Format: functional
Settings: read-out: GI
Outline: as §2

Structure (SMILES)	inhibition of growth at 10 µM [%]
Cc1nc2c(cnn2-c2ccccc2)c(=O)n1-c1ccc(NC(=O)c2ccc(F)cc2)cc1	82

Test system: NCI-H23
Assay: Antiproliferative activity against human NCI-H23 cells assessed as cell growth inhibition at 10 uM incubated for 48 hrs by SRB assay relative to control
Format: functional
Settings: read-out: GI

Structure (SMILES)	inhibition of growth at 10 µM [%]
Cc1nc2c(cnn2-c2ccccc2)c(=O)n1-c1ccc(NC(=O)c2ccc(F)cc2)cc1	49.8

Test system: HOP-62
Assay: Antiproliferative activity against human HOP-62 cells assessed as cell growth inhibition at 10 uM incubated for 48 hrs by SRB assay relative to control
Format: functional
Settings: read-out: GI

Structure (SMILES)	inhibition of growth at 10 µM [%]
Cc1nc2c(cnn2-c2ccccc2)c(=O)n1-c1ccc(NC(=O)c2ccc(F)cc2)cc1	35.4

Test system: EKVX
Assay: Antiproliferative activity against human EKVX cells assessed as cell growth inhibition at 10 uM incubated for 48 hrs by SRB assay relative to control
Format: functional
Settings: read-out: GI

Structure (SMILES)	inhibition of growth at 10 µM [%]
Cc1nc2c(cnn2-c2ccccc2)c(=O)n1-c1ccc(NC(=O)c2ccc(F)cc2)cc1	69.8

Test system: K562
Assay: Antiproliferative activity against human K562 cells assessed as cell growth inhibition at 10 uM incubated for 48 hrs by SRB assay relative to control
Format: functional
Settings: read-out: GI

Structure (SMILES)	inhibition of growth at 10 µM [%]
Cc1nc2c(cnn2-c2ccccc2)c(=O)n1-c1ccc(NC(=O)c2ccc(F)cc2)cc1	72.8

Test system: HL-60(TB)
Assay: Antiproliferative activity against human HL-60(TB) cells assessed as cell growth inhibition at 10 uM incubated for 48 hrs by SRB assay relative to control
Format: functional
Settings: read-out: GI
Outline: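 Cells were plated at […] cells/well and preincubated 24 h at 37°C, 5% CO2, with time-zero plates TCA-fixed. Compound was diluted from DMSO stock in medium with 50 µg/mL gentamicin, then exposed for 48 h. Settled suspension cells were fixed with 80% TCA (final 16%), stained with 0.4% SRB and solubilized in 10 mM Trizma, A515. Growth was taken relative to Tz and control.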

Structure (SMILES)	inhibition of growth at 10 µM [%]
Cc1nc2c(cnn2-c2ccccc2)c(=O)n1-c1ccc(NC(=O)c2ccc(F)cc2)cc1	57.5

Test system: CCRF-CEM
Assay: Antiproliferative activity against human CCRF-CEM cells assessed as cell growth inhibition at 10 uM incubated for 48 hrs by SRB assay relative to control
Format: functional
Settings: read-out: GI
Outline: as §1

Structure (SMILES)	inhibition of growth at 10 µM [%]
Cc1nc2c(cnn2-c2ccccc2)c(=O)n1-c1ccc(NC(=O)c2ccc(F)cc2)cc1	65.2

Test system: not listed separately
Assay: Cytotoxicity against human MCF-10A cells assessed as cell growth inhibition incubated for 72 hrs by MTT assay
Settings: not given

Structure (SMILES)	IC50 at 72 h [µM]
Cc1nc2c(cnn2-c2ccccc2)c(=O)n1-c1ccc(NC(=O)c2ccc(F)cc2)cc1	22.8

Test system: MDA-MB-468
Assay: Cytotoxicity against human MDA-MB-468 cells assessed as cell growth inhibition incubated for 72 hrs by MTT assay
Format: functional, cell-based
Settings: MDA-MB-468, 72 h

Structure (SMILES)	pIC50
Cc1nc2c(cnn2-c2ccccc2)c(=O)n1-c1ccc(NC(=O)c2ccc(F)cc2)cc1	5.48

Test system: T47D
Assay: Cytotoxicity against human T47D cells assessed as cell growth inhibition incubated for 72 hrs by MTT assay
Format: functional, cell-based
Settings: not given

Structure (SMILES)	pIC50
Cc1nc2c(cnn2-c2ccccc2)c(=O)n1-c1ccc(NC(=O)c2ccc(F)cc2)cc1	5.32

Test system: not listed separately
Assay: Selectivity index, ratio of IC50 for human MCF-10A cells to IC50 for human MDA-MB-468 cells
Settings: MCF-10A cells versus MDA-MB-468 cells

Structure (SMILES)	selectivity ratio
Cc1nc2c(cnn2-c2ccccc2)c(=O)n1-c1ccc(NC(=O)c2ccc(F)cc2)cc1	6.81

Test system: not listed separately
Assay: Selectivity index, ratio of IC50 for human MCF-10A cells to IC50 for human T47D cells
Settings: MCF-10A cells versus T47D cells

Structure (SMILES)	selectivity ratio
Cc1nc2c(cnn2-c2ccccc2)c(=O)n1-c1ccc(NC(=O)c2ccc(F)cc2)cc1	4.75

Target: Vascular endothelial growth factor receptor 2 (Homo sapiens, UniProt P35968)
Sequence (P35968 whole entry): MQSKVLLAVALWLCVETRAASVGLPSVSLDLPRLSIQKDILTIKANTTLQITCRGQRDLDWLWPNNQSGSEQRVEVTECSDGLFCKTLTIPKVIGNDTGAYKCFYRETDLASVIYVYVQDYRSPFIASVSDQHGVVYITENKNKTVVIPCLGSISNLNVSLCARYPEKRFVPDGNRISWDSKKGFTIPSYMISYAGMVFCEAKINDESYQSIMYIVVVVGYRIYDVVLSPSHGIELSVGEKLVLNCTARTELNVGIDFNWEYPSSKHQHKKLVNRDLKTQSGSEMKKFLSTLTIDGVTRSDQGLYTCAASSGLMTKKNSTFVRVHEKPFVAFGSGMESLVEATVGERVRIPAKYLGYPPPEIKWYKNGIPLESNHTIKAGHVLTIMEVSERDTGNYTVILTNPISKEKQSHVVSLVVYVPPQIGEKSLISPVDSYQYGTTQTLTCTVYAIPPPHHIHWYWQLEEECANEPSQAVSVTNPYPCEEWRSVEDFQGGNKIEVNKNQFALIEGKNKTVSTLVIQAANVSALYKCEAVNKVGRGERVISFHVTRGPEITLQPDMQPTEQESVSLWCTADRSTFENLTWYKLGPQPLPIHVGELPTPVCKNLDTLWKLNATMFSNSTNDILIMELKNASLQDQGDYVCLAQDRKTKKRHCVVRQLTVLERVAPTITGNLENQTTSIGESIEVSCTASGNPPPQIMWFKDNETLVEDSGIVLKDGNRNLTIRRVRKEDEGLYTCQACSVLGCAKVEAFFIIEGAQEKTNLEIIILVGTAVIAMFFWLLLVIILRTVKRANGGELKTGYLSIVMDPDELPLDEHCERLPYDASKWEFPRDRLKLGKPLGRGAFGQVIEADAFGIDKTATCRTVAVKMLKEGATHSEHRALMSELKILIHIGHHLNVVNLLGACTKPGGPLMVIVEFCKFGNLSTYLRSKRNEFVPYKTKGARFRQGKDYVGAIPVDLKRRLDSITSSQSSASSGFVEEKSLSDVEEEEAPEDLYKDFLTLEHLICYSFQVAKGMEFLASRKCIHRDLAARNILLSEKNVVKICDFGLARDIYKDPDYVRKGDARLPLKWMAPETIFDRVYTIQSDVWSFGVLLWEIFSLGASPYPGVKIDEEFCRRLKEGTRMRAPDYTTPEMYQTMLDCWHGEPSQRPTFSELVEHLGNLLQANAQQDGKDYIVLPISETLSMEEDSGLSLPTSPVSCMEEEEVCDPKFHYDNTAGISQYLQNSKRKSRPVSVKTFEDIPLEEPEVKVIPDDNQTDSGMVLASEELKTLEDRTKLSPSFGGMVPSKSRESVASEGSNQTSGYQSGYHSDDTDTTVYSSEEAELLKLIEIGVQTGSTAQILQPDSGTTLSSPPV
Assay: Inhibition of VEGFR-2 (unknown origin) incubated for 45 mins by Kinase-Glo Max assay
Settings: not given

Structure (SMILES)	pIC50
Cc1nc2c(cnn2-c2ccccc2)c(=O)n1-c1ccc(NC(=O)c2ccc(F)cc2)cc1	7.20

Test system: HUVEC
Assay: Antiangiogenic activity against HUVEC cells assessed as decrease in healing rate at IC50 incubated for 72 hrs by wound healing assay relative to control
Format: functional, Homo sapiens
Set-up: scale not given: the % may be the effect or the level left
Settings: not given

Structure (SMILES)	Activity [%]
Cc1nc2c(cnn2-c2ccccc2)c(=O)n1-c1ccc(NC(=O)c2ccc(F)cc2)cc1	23

Test system: MDA-MB-468
Assay: Induction of cell cycle arrest in human MDA-MB-468 cells assessed as decrease in cell population at G2/M phase at IC50 incubated for 24 hrs by RNase/PI staining based flow cytometry relative to control
Format: functional
Set-up: scale not given: the % may be the effect or the level left
Settings: not given

Structure (SMILES)	Activity [%]
Cc1nc2c(cnn2-c2ccccc2)c(=O)n1-c1ccc(NC(=O)c2ccc(F)cc2)cc1	43.46

Test system: MDA-MB-468
Assay: Induction of apoptosis in human MDA-MB-468 cells assessed as fold increase in total apoptotic cells at IC50 incubated for 24 hrs by Annexin V/PI staining based flow cytometry relative to control
Format: functional
Settings: not given

Structure (SMILES)	fold change (FC)
Cc1nc2c(cnn2-c2ccccc2)c(=O)n1-c1ccc(NC(=O)c2ccc(F)cc2)cc1	18.98
